Results as given in ChEMBL document CHEMBL5058577, “EUbOPEN Chemogenomics Library 2 (Multiplex)” (2022).
Non-standard residues stand in square brackets, D forms with d. Residues, ends and D or L forms follow the SMILES beside them.

Test system: HEK-293T
Assay: Multiplex assay against HEK293T
Format: toxicity, cell-based
Conditions: human
Procedure, shortened: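 Live cells carried four stains from seeding: Hoechst33342, BioTracker Green Microtubule Cytoskeleton Dye, MitoTracker Red and Annexin V Alexa Fluor 680. They were imaged on a CQ1 microscope at 37°C and 5% CO2 after compound addition. Using CellPathfinder machine-learning gating, cells were split into Hoechst high-intensity objects or normal cells, normal cells into healthy, pyknosed or fragmented nuclei, and pyknosed cells into mitotic or apoptotic; tubulin, mitochondrial-mass and membrane-permeability phenotypes are per cents of healthy-nucleus cells.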

[1] = 12 h, 1 µM, compound concentration 1 uM, replicate 1
[2] = 12 h, 1 µM, compound concentration 1 uM, replicate 2
[3] = 12 h, 10 µM, compound concentration 10 uM, replicate 1
[4] = 12 h, 10 µM, compound concentration 10 uM, replicate 2
[5] = 24 h, 1 µM, compound concentration 1 uM, replicate 1
[6] = 24 h, 1 µM, compound concentration 1 uM, replicate 2
[7] = 24 h, 10 µM, compound concentration 10 uM, replicate 1
[8] = 24 h, 10 µM, compound concentration 10 uM, replicate 2
[9] = 48 h, 1 µM, compound concentration 1 uM, replicate 1
[10] = 48 h, 1 µM, compound concentration 1 uM, replicate 2
[11] = 48 h, 10 µM, compound concentration 10 uM, replicate 1
[12] = 48 h, 10 µM, compound concentration 10 uM, replicate 2

CCC(=O)OCC(=O)[C@@]1(OC(=O)CC)[C@@H](C)C[C@H]2[C@@H]3CCC4=CC(=O)C=C[C@]4(C)[C@@]3(Cl)[C@@H](O)C[C@@]21C [BECLOMETHASONE DIPROPIONATE]
Population Apoptotic (%) [1]: 43%
Population Fragmented Nuclei (%) [1]: 8%
Population Healthy Nuclei (%) [1]: 75%
Population Hoechst High Intensity Objects (%) [1]: 7%
Population Membrane Permeable-Phenotype (%) [1]: 0%
Population Mitochondria Different-Phenotype (%) [1]: 60%
Population Mitotic Cells (%) [1]: 56%
Population Normal (%) [1]: 92%
Population Pyknosed Nuclei (%) [1]: 15%
Population Tubulin-Different-Phenotype (%) [1]: 48%
Total Cell Count [1]: 388
Population Apoptotic (%) [2]: 47%
Population Fragmented Nuclei (%) [2]: 5%
Population Healthy Nuclei (%) [2]: 74%
Population Hoechst High Intensity Objects (%) [2]: 4%
Population Mitochondria Different-Phenotype (%) [2]: 75%
Population Mitotic Cells (%) [2]: 52%
Population Normal (%) [2]: 95%
Population Pyknosed Nuclei (%) [2]: 19%
Population Tubulin-Different-Phenotype (%) [2]: 42%
Total Cell Count [2]: 356
Population Apoptotic (%) [3]: 60%
Population Fragmented Nuclei (%) [3]: 8%
Population Healthy Nuclei (%) [3]: 66%
Population Hoechst High Intensity Objects (%) [3]: 14%
Population Membrane Permeable-Phenotype (%) [3]: 0%
Population Mitochondria Different-Phenotype (%) [3]: 87%
Population Mitotic Cells (%) [3]: 39%
Population Normal (%) [3]: 85%
Population Pyknosed Nuclei (%) [3]: 25%
Population Tubulin-Different-Phenotype (%) [3]: 65%
Total Cell Count [3]: 236
Population Apoptotic (%) [4]: 68%
Population Fragmented Nuclei (%) [4]: 6%
Population Hoechst High Intensity Objects (%) [4]: 16%
Population Mitochondria Different-Phenotype (%) [4]: 93%
Population Mitotic Cells (%) [4]: 31%
Population Normal (%) [4]: 83%
Population Pyknosed Nuclei (%) [4]: 27%
Population Tubulin-Different-Phenotype (%) [4]: 35%
Total Cell Count [4]: 252
Population Apoptotic (%) [5]: 32%
Population Fragmented Nuclei (%) [5]: 7%
Population Healthy Nuclei (%) [5]: 81%
Population Hoechst High Intensity Objects (%) [5]: 4%
Population Membrane Permeable-Phenotype (%) [5]: 0%
Population Mitochondria Different-Phenotype (%) [5]: 40%
Population Mitotic Cells (%) [5]: 67%
Population Normal (%) [5]: 95%
Population Pyknosed Nuclei (%) [5]: 11%
Population Tubulin-Different-Phenotype (%) [5]: 31%
Total Cell Count [5]: 507
Population Apoptotic (%) [6]: 43%
Population Hoechst High Intensity Objects (%) [6]: 5%
Population Mitochondria Different-Phenotype (%) [6]: 52%
Population Mitotic Cells (%) [6]: 56%
Population Normal (%) [6]: 94%
Population Tubulin-Different-Phenotype (%) [6]: 18%
Total Cell Count [6]: 446
Population Apoptotic (%) [7]: 56%
Population Fragmented Nuclei (%) [7]: 13%
Population Healthy Nuclei (%) [7]: 65%
Population Hoechst High Intensity Objects (%) [7]: 11%
Population Membrane Permeable-Phenotype (%) [7]: 0%
Population Mitochondria Different-Phenotype (%) [7]: 89%
Population Mitotic Cells (%) [7]: 44%
Population Normal (%) [7]: 88%
Population Pyknosed Nuclei (%) [7]: 21%
Population Tubulin-Different-Phenotype (%) [7]: 73%
Total Cell Count [7]: 270
Population Apoptotic (%) [8]: 62%
Population Fragmented Nuclei (%) [8]: 5%
Population Healthy Nuclei (%) [8]: 71%
Population Hoechst High Intensity Objects (%) [8]: 9%
Population Mitochondria Different-Phenotype (%) [8]: 97%
Population Mitotic Cells (%) [8]: 37%
Population Normal (%) [8]: 90%
Population Pyknosed Nuclei (%) [8]: 23%
Population Tubulin-Different-Phenotype (%) [8]: 43%
Total Cell Count [8]: 243
Population Apoptotic (%) [9]: 30%
Population Fragmented Nuclei (%) [9]: 11%
Population Healthy Nuclei (%) [9]: 78%
Population Hoechst High Intensity Objects (%) [9]: 4%
Population Membrane Permeable-Phenotype (%) [9]: 0%
Population Mitochondria Different-Phenotype (%) [9]: 28%
Population Mitotic Cells (%) [9]: 69%
Population Normal (%) [9]: 95%
Population Pyknosed Nuclei (%) [9]: 9%
Population Tubulin-Different-Phenotype (%) [9]: 18%
Total Cell Count [9]: 742
Population Apoptotic (%) [10]: 31%
Population Fragmented Nuclei (%) [10]: 12%
Population Healthy Nuclei (%) [10]: 79%
Population Hoechst High Intensity Objects (%) [10]: 3%
Population Mitochondria Different-Phenotype (%) [10]: 32%
Population Mitotic Cells (%) [10]: 68%
Population Normal (%) [10]: 96%
Population Pyknosed Nuclei (%) [10]: 8%
Population Tubulin-Different-Phenotype (%) [10]: 17%
Total Cell Count [10]: 655
Population Apoptotic (%) [11]: 67%
Population Fragmented Nuclei (%) [11]: 14%
Population Healthy Nuclei (%) [11]: 72%
Population Hoechst High Intensity Objects (%) [11]: 5%
Population Membrane Permeable-Phenotype (%) [11]: 0%
Population Mitochondria Different-Phenotype (%) [11]: 72%
Population Mitotic Cells (%) [11]: 32%
Population Normal (%) [11]: 94%
Population Pyknosed Nuclei (%) [11]: 13%
Population Tubulin-Different-Phenotype (%) [11]: 43%
Total Cell Count [11]: 347
Population Apoptotic (%) [12]: 65%
Population Fragmented Nuclei (%) [12]: 12%
Population Mitochondria Different-Phenotype (%) [12]: 90%
Population Mitotic Cells (%) [12]: 34%
Population Pyknosed Nuclei (%) [12]: 15%
Population Tubulin-Different-Phenotype (%) [12]: 62%
Total Cell Count [12]: 283

CC(C)C[C@@H]1NC(=O)[C@@H](C(C)C)NC(=O)[C@@H]2CCCN2C(=O)[C@@H](CC(=O)O)NC(=O)[C@@H](Cc2c[nH]c3ccccc23)NC1=O [BQ-123] (cyclo(L[dW][dD]P[dV]))
Population Apoptotic (%) [1]: 46%
Population Fragmented Nuclei (%) [1]: 7%
Population Healthy Nuclei (%) [1]: 80%
Population Hoechst High Intensity Objects (%) [1]: 4%
Population Membrane Permeable-Phenotype (%) [1]: 0%
Population Mitochondria Different-Phenotype (%) [1]: 39%
Population Mitotic Cells (%) [1]: 53%
Population Normal (%) [1]: 95%
Population Pyknosed Nuclei (%) [1]: 11%
Population Tubulin-Different-Phenotype (%) [1]: 32%
Total Cell Count [1]: 376
Population Fragmented Nuclei (%) [2]: 5%
Population Healthy Nuclei (%) [2]: 82%
Population Hoechst High Intensity Objects (%) [2]: 7%
Population Mitochondria Different-Phenotype (%) [2]: 59%
Population Normal (%) [2]: 92%
Population Tubulin-Different-Phenotype (%) [2]: 19%
Total Cell Count [2]: 392
Population Apoptotic (%) [3]: 30%
Population Fragmented Nuclei (%) [3]: 7%
Population Healthy Nuclei (%) [3]: 78%
Population Hoechst High Intensity Objects (%) [3]: 7%
Population Membrane Permeable-Phenotype (%) [3]: 0%
Population Mitochondria Different-Phenotype (%) [3]: 48%
Population Mitotic Cells (%) [3]: 69%
Population Normal (%) [3]: 92%
Population Pyknosed Nuclei (%) [3]: 14%
Population Tubulin-Different-Phenotype (%) [3]: 31%
Total Cell Count [3]: 387
Population Apoptotic (%) [4]: 71%
Population Fragmented Nuclei (%) [4]: 5%
Population Hoechst High Intensity Objects (%) [4]: 11%
Population Mitochondria Different-Phenotype (%) [4]: 65%
Population Mitotic Cells (%) [4]: 28%
Population Normal (%) [4]: 88%
Population Pyknosed Nuclei (%) [4]: 16%
Population Tubulin-Different-Phenotype (%) [4]: 22%
Total Cell Count [4]: 265
Population Apoptotic (%) [5]: 26%
Population Fragmented Nuclei (%) [5]: 10%
Population Healthy Nuclei (%) [5]: 79%
Population Hoechst High Intensity Objects (%) [5]: 3%
Population Membrane Permeable-Phenotype (%) [5]: 0%
Population Mitochondria Different-Phenotype (%) [5]: 27%
Population Mitotic Cells (%) [5]: 73%
Population Normal (%) [5]: 96%
Population Pyknosed Nuclei (%) [5]: 9%
Population Tubulin-Different-Phenotype (%) [5]: 21%
Total Cell Count [5]: 497
Population Apoptotic (%) [6]: 40%
Population Fragmented Nuclei (%) [6]: 7%
Population Healthy Nuclei (%) [6]: 82%
Population Hoechst High Intensity Objects (%) [6]: 5%
Population Mitochondria Different-Phenotype (%) [6]: 35%
Population Mitotic Cells (%) [6]: 59%
Population Normal (%) [6]: 94%
Population Tubulin-Different-Phenotype (%) [6]: 14%
Total Cell Count [6]: 538
Population Apoptotic (%) [7]: 25%
Population Fragmented Nuclei (%) [7]: 11%
Population Healthy Nuclei (%) [7]: 77%
Population Hoechst High Intensity Objects (%) [7]: 6%
Population Membrane Permeable-Phenotype (%) [7]: 0%
Population Mitochondria Different-Phenotype (%) [7]: 31%
Population Mitotic Cells (%) [7]: 75%
Population Normal (%) [7]: 93%
Population Pyknosed Nuclei (%) [7]: 11%
Population Tubulin-Different-Phenotype (%) [7]: 24%
Total Cell Count [7]: 511
Population Apoptotic (%) [8]: 57%
Population Fragmented Nuclei (%) [8]: 8%
Population Healthy Nuclei (%) [8]: 78%
Population Hoechst High Intensity Objects (%) [8]: 7%
Population Mitochondria Different-Phenotype (%) [8]: 50%
Population Mitotic Cells (%) [8]: 42%
Population Normal (%) [8]: 92%
Population Pyknosed Nuclei (%) [8]: 12%
Population Tubulin-Different-Phenotype (%) [8]: 18%
Total Cell Count [8]: 302
Population Apoptotic (%) [9]: 21%
Population Fragmented Nuclei (%) [9]: 11%
Population Healthy Nuclei (%) [9]: 79%
Population Hoechst High Intensity Objects (%) [9]: 3%
Population Membrane Permeable-Phenotype (%) [9]: 0%
Population Mitochondria Different-Phenotype (%) [9]: 22%
Population Mitotic Cells (%) [9]: 78%
Population Normal (%) [9]: 96%
Population Pyknosed Nuclei (%) [9]: 9%
Population Tubulin-Different-Phenotype (%) [9]: 15%
Total Cell Count [9]: 719
Population Apoptotic (%) [10]: 24%
Population Healthy Nuclei (%) [10]: 81%
Population Hoechst High Intensity Objects (%) [10]: 5%
Population Membrane Permeable-Phenotype (%) [10]: 1%
Population Mitochondria Different-Phenotype (%) [10]: 18%
Population Mitotic Cells (%) [10]: 75%
Population Normal (%) [10]: 94%
Population Pyknosed Nuclei (%) [10]: 7%
Population Tubulin-Different-Phenotype (%) [10]: 10%
Total Cell Count [10]: 777
Population Apoptotic (%) [11]: 25%
Population Fragmented Nuclei (%) [11]: 16%
Population Healthy Nuclei (%) [11]: 77%
Population Hoechst High Intensity Objects (%) [11]: 3%
Population Membrane Permeable-Phenotype (%) [11]: 1%
Population Mitochondria Different-Phenotype (%) [11]: 21%
Population Mitotic Cells (%) [11]: 75%
Population Normal (%) [11]: 96%
Population Pyknosed Nuclei (%) [11]: 6%
Population Tubulin-Different-Phenotype (%) [11]: 15%
Total Cell Count [11]: 756
Population Apoptotic (%) [12]: 40%
Population Fragmented Nuclei (%) [12]: 11%
Population Healthy Nuclei (%) [12]: 80%
Population Membrane Permeable-Phenotype (%) [12]: 0%
Population Mitochondria Different-Phenotype (%) [12]: 29%
Population Mitotic Cells (%) [12]: 59%
Population Pyknosed Nuclei (%) [12]: 8%
Population Tubulin-Different-Phenotype (%) [12]: 16%
Total Cell Count [12]: 477
